Assay results: ChEMBL document CHEMBL4513216, “Probing the Open Global Health Chemical Diversity Library for Multistage-Active Starting Points for Next-Generation Antimalarials” (ACS Infect Dis, 2020)

Assay: Toxicity liver stage against HepG2, at 10uM
Type: cell-based
Parameters: test concentration 10 uM, cell line HepG2-A16-CD81EGFP
Conditions: human, HepG2-A16-CD81EGFP cells; read-out: INHIBITION
Summary of the method: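 Uninfected HepG2-A16-CD81EGFP cells, 3 × 10^3 per well, 1536-well, plated on prespotted compound at 10 μM final, parasite-free screening media added to match infected plates; puromycin 10 μM positive, DMSO 0.5% negative; run in parallel with 48 h PbLuc assay at 37 °C, 5% CO2; viability by CellTiter-Glo luminescence, normalized to controls.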

SMILES | cytotoxicity at 10 µM
NC(=O)C(Cc1ccccc1)NS(=O)(=O)Cc1ccccc1Cl (centres undefined) | 7.56%
CC(C)CN1CCOC[C@H](Oc2ccc(S(C)(=O)=O)cc2)C1 | -1.67%
O=C(NCC(O)(c1ccco1)C1CC1)c1ccccc1F (centres undefined) | -1.16%
COc1ccccc1OCC(=O)NCC(C)(O)c1ccccc1 (centres undefined) | -5.37%
c1cnc(N2C[C@H]3CCC[C@@H](CN4CCCC4)[C@H]3C2)nc1 | -4.22%
CC(=O)N1CCCC2(C1)CN(C(=O)C1CCCCC1)CCO2 (centres undefined) | 2.08%
CC(=O)N1CCC2(C1)CN(C(=O)C1CCOC1)C2 (centres undefined) | 4.88%
O=c1[nH]nc2nc(N3CCSCC3)ccn12 | -13.5%
CC(C)c1cc2c(s1)NC(c1ccccc1)NC2=O (centres undefined) | 8.82%
CCS(=O)(=O)N1CCC(c2nn(CCN(C)C)c3ncccc23)C1 (centres undefined) | -4.88%
CCC1CNCc2cc3c(OC)ccc(OC)c3nc2O1 (centres undefined) | -4.22%
Cc1cc(N2CCC(O)CC2)nc(C2CCCN2C)n1 (centres undefined) | -1.89%
Cc1noc(C)c1C(=O)N1CCC2(CCc3ccccc3C(=O)N2)C1 (centres undefined) | 1.75%
CCCC(=O)N1CCCC(c2ccccn2)C1 (centres undefined) | 0.0858%
Cc1cnc(-c2nc(O)c3c(n2)CN(C(=O)C2CC2)CC3)cn1 | -6.74%
Cc1cc(N2CCCC2c2nc(C)cc(CCC(=O)O)n2)ncn1 (centres undefined) | -17.1%
COCC(=O)N1CCC(c2cc(C(F)(F)F)c3c(C)noc3n2)CC1 | -28%
O=C(N[C@@H]1CC[C@@H](n2ccnc2)[C@@H]1O)c1cc2c(s1)CCC2 | -12.7%
Cc1ccc(O)c(CNc2cccc(OCCF)c2)n1 | -3.09%
Cc1ccc(CN(CCN(C)C)C(=O)Cc2cn3ccccc3n2)o1 | -5.1%
CNC(=O)c1coc(-c2csc(C)n2)c1 | 6.96%

SMILES | cytotoxicity at 10 µM
CCS(=O)(=O)NCCN1CCc2ccc(F)cc2C1C (centres undefined) | 6.88%
CC(Nc1ccn(CCS(C)(=O)=O)n1)c1ccc(C#N)cc1 (centres undefined) | 8.64%
CCC(C)(C)NC(=O)c1ccc(NC(=O)NCc2cc(C)no2)cc1 | 0.696%
COc1ccnc(N2CCN(Cc3ncc(C(C)(C)C)o3)CC2)n1 | -7.2%
CN(CC(=O)NS(=O)(=O)c1ccsc1)Cc1ccccc1 | -5.1%
COc1cc(C(=O)NC(C)c2cccs2)cc2c1OCCO2 (centres undefined) | -18.2%
COC(CNC(=O)c1ccc(NC(C)=O)cc1)c1cccc(Cl)c1 (centres undefined) | 7.72%
CN(Cc1cnn(C)c1)C(=O)CCc1ccc2c(c1)OCO2 | -2.59%
N#Cc1ccc(N2CCCN(CCCn3cncn3)CC2)cc1 | -8.9%
O=C(Nc1nc(-c2ccccc2)ns1)N1CC[C@H](O)C1 | 10.5%
N#Cc1cc(NC(=O)c2cc[nH]n2)ccc1N1CCC(O)CC1 | -0.758%
O=C1NCCCCC1Sc1n[nH]c(=O)n1C1CC1 (centres undefined) | 5.24%
Cc1cc(C)n(C2CN(Cc3noc(C4CC4)n3)C2)n1 | 0.738%
NC(=O)C1CCN(Cn2nc(-c3ccc(F)cc3)oc2=O)C1 (centres undefined) | 14.6%
CC(=O)N(C)C1CCN(C(=O)c2cccc3c2ccn3C)CC1 | 1.56%
FC(F)c1nnc2ccc(N3CCC4(CCOC4)C3)nn12 (centres undefined) | 9.2%
O=C(Nc1cn[nH]c1)N(CCCO)C1CCc2ccccc21 (centres undefined) | -1.74%
COC(=O)NCCCC(=O)NC1(c2cccc(Cl)c2)CC1 | -2.56%
CCN1CCOC(CNc2nccc(C(F)(F)F)n2)C1 (centres undefined) | 5.31%
Cn1cc(CCCNC(=O)NCC(O)c2ccsc2)cn1 (centres undefined) | -5.4%
CN(CCN1CCOC1=O)CC(=O)Nc1cc(F)cc(F)c1 | -49.5%

SMILES | cytotoxicity at 10 µM
Cc1nn(C)c(Cl)c1CN1CCN(c2nccs2)C(C)C1 (centres undefined) | -27.1%
O=C(c1cc(Cl)c[nH]1)N1CCN(CCc2ccccn2)CC1 | 19.2%
CC(NC(=O)N1CCN(c2cccs2)CC1)c1ccncc1 (centres undefined) | 15.8%
CN1CCN(Cc2cccc(NCc3cc[nH]n3)c2)CC1 | 11.2%
O=C(NCC1Cn2nnc(-c3cccc(F)c3)c2CO1)c1ccc[nH]1 (centres undefined) | 1.46%
O=C(NC1CCCC1)N1CCC2(CC1)CC(Oc1cccnc1)CO2 (centres undefined) | -5.6%
CC1(C)CNC(=O)c2nc(-c3nnn[nH]3)[nH]c2C1 | -5.69%
Cc1ccccc1C(CC(=O)NCc1nnc(N)s1)c1ccccc1 (centres undefined) | 13.6%
O=C1OCCN1Cc1cccc(C(F)(F)F)c1F | -0.524%
Cc1cc(C)n(C2CN(C(=O)c3cn4ccsc4n3)C2)n1 | 4.99%
CC(C)[C@@H]1CN(Cc2ccccn2)C[C@H]1NS(=O)(=O)N(C)C | -0.869%
CCOCCn1nc(C)cc1C(=O)N1CCC2(CC1)[C@H](O)C[C@@H]2OCC | 4.35%
Cc1nc2c(c(N3CCC4(CCCNC4=O)C3)n1)CCC2 (centres undefined) | -12.8%
O=C(Cn1cccn1)NCC1CCN(Cc2cc3ccccc3[nH]2)C1 (centres undefined) | 7.11%
CCc1nccn1CCC(=O)N1CCOC(c2ccc(F)cc2)C1 (centres undefined) | -12.5%
CCc1noc(C)c1C(=O)N1CCC2(CCCN(CC(C)(C)C)C2=O)C1 (centres undefined) | 3.75%
Cc1cccnc1CNCC1(O)CCCN(CC2CCC2)C1=O (centres undefined) | -5.51%
CN(Cc1cc2n(n1)CCCNC2)Cc1n[nH]c2c1CCC2 | 3.04%
c1ccc(-c2ncc(CN3CCC4(CCNCC4)C3)cn2)cc1 | -5.71%
CNC(=O)[C@@H]1C[C@@H](N)CN1C(=O)CCSCc1ccc(F)cc1 | -17.6%
CCc1cc(CN(C)C(=O)CN2CC(c3ccccc3)CC2=O)on1 (centres undefined) | -4.81%

SMILES | cytotoxicity at 10 µM
Cc1nsc(NC(=O)N2CCCC2C)n1 (centres undefined) | -38.7%
CCc1nc2c(N3CCC4(CC3)CNC(=O)C4)ncnc2o1 | -2%
CC(C)Cc1nc(CN2CCCC2Cn2cncn2)no1 (centres undefined) | -8.66%
CCc1nc(C2CCCN2CCCSC)no1 (centres undefined) | -6.57%
CC(C)c1cc(NC(=O)CN2CCC(C(N)=O)CC2)on1 | -6.37%
Cc1cnn(CC2CN(Cc3csc(C(C)C)n3)CCO2)c1 (centres undefined) | 5.58%
CN(C)c1cc(CNC(=O)c2ccc(O)nc2)ccn1 | -16%
CCc1nc(CN2CCN(C(=O)c3cnccn3)CC2)cs1 | -8.92%
COc1cccc(Nc2nc(C3CCNCC3)c3ccccn23)c1 | -2.67%
OC1CCN(c2cncc(CCC3CCCN3)n2)CC1 (centres undefined) | -0.24%
CC(C)N1CCCC1c1cc(CO)[nH]n1 (centres undefined) | 6%
Cc1ccc(CN(CCCn2ccnc2)Cc2[nH]cnc2C)s1 | -22.8%
O=C(NC1CCCC1)c1cc(C2CCCNC2)n[nH]1 (centres undefined) | 5.27%
CN(C)c1ncc(C2Nc3ccccc3C3=NCCCN32)cn1 (centres undefined) | -23.2%
O=S(=O)(c1ccccc1)N1C[C@@H]2COC[C@]2(CN2CCOCC2)C1 | 2.32%
O=C(Cc1cccc(F)c1)N1C[C@H]2CN(Cc3ccccn3)C[C@H]2C1 | -2.25%
CN(C)C(=O)c1cnc2n1CCN(Cc1ccccc1)C2 | 7.05%
c1cc(CN2C[C@H](OCC3CCOCC3)[C@H]3COC[C@H]32)cs1 | 9.86%
CCCN1CCCn2c(nc(CNC(=O)c3cnoc3C)cc2=O)C1 | 2.32%
CSc1ncc(CN2C[C@@H]3CC[C@H]2CN(C2CCOCC2)C3)cn1 | -0.943%
CNC(=O)[C@H]1C[C@H]2CN(Cc3ccc(C)cc3)C[C@@H]1O2 | 1.82%
